ChEMBL document CHEMBL1152541, “Staurosporine tethered peptide ligands that target cAMP-dependent protein kinase (PKA): optimization and selectivity profiling” (Bioorg Med Chem, 2009)
*1 amine or outer side, *2 acyl side, *3 side chain or, on linkers, in order; H or OH if unused. Where a SMILES comes first, the peptide text is derived from it. Bridges are numbered along the chain shown (N, C = ends). [ ]: non-standard residue; d: D form. The star is where a group is joined. Staurosporine = CO[C@@H]1[C@H](N(C)*)C[C@H]2O[C@]1(C)n1c3ccccc3c3c4c(c5c6ccccc6n2c5c31)C(=O)NC4; Suc = O=C(CCC(=O)[*:2])[*:1]; Dap = NC[C@H](N)C(=O)O; βAla = NCCC(=O)O

Experiments:
[1] = target: T1, Tyrosine-protein kinase ZAP-70 (Homo sapiens) (UniProt P43403); test: Ratio of staurosporine to compound binding affinity to human ZAP70 in presence of DTT
T1 sequence (whole entry): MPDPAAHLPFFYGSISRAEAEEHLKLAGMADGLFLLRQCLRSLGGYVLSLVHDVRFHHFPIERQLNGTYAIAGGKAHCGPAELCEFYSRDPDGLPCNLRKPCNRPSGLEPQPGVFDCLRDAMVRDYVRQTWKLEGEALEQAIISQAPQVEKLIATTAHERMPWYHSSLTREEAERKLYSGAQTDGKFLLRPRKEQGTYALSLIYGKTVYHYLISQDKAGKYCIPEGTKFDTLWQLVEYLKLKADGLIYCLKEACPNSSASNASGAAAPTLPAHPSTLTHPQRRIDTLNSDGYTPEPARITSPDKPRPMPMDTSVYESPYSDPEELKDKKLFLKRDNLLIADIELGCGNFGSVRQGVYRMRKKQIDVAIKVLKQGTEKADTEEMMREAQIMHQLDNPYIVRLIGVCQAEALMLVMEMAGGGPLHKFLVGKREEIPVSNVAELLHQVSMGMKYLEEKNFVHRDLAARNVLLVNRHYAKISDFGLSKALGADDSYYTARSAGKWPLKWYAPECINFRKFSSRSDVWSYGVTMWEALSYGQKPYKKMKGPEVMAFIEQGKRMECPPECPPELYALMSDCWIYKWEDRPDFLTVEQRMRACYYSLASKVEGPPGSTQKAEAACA

[2] = target: Serine/threonine-protein kinase pim-3 (Homo sapiens) (UniProt Q86V86); test: Binding affinity to human PIM3 at 500 nM by cell-based competition binding assay relative to control in presence of DTT
[3] = target: Mitogen-activated protein kinase 14 (Homo sapiens) (UniProt Q16539); test: Binding affinity to human p38alpha at 500 nM by cell-based competition binding assay relative to control in presence of DTT
[4] = target: Cyclin-dependent kinase 3 (Homo sapiens) (UniProt Q00526); test: Binding affinity to human CDK3 at 200 nM by cell-based competition binding assay relative to control in presence of DTT
Summary of the method: (§1)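 Kinase binding profiling ran on a commercial (Ambit) competitive binding screen against a panel of 90 kinases. The screen used reducing conditions with 7.5 mM DTT. To withstand the DTT, the bivalent ligand was tested as its amide isostere, with the disulfide replaced. A staurosporine derivative carrying a 3 β-alanine linker was run as the reference compound.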

[5] = target: Phosphatidylinositol 4,5-bisphosphate 3-kinase catalytic subunit gamma isoform (Homo sapiens) (UniProt P48736); test: Binding affinity to human PIK3Cgamma at 200 nM by cell-based competition binding assay relative to control in presence of DTT
[6] = system: Tyrosine-protein kinase ABL1 (Homo sapiens), P00519 [E255K]; test: Binding affinity to human ABL1 E255K mutant at 200 nM by cell-based competition binding assay relative to control in presence of DTT; summary of the method: as §1
[7] = target: T2, Activin receptor type-1B (Homo sapiens) (UniProt P36896); test: Binding affinity to human ACVR1B at 50 nM by cell-based competition binding assay relative to control in presence of DTT; summary of the method: as §1
T2 sequence (whole entry): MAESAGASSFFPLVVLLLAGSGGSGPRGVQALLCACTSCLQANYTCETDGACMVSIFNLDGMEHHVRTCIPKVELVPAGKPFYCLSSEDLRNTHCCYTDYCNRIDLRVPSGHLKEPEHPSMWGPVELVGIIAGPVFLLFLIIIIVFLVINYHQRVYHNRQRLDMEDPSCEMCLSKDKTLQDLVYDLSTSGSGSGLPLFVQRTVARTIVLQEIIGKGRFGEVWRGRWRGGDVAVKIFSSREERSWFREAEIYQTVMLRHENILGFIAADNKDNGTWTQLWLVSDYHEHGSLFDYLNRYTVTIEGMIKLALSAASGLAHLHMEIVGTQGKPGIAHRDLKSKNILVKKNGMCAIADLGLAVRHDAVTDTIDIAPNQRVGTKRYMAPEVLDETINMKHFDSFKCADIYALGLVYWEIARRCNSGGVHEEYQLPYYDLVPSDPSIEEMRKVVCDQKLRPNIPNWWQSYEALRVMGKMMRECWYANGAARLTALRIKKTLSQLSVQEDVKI

[8] = target: Proto-oncogene tyrosine-protein kinase Src (Homo sapiens) (UniProt P12931); test: Binding affinity to human SRC at 50 nM by cell-based competition binding assay relative to control in presence of DTT
[9] = target: T3, Testis-specific serine/threonine-protein kinase 1 (Homo sapiens) (UniProt Q9BXA7); test: Binding affinity to human TSSK1 at 50 nM by cell-based competition binding assay relative to control in presence of DTT
T3 sequence (whole entry): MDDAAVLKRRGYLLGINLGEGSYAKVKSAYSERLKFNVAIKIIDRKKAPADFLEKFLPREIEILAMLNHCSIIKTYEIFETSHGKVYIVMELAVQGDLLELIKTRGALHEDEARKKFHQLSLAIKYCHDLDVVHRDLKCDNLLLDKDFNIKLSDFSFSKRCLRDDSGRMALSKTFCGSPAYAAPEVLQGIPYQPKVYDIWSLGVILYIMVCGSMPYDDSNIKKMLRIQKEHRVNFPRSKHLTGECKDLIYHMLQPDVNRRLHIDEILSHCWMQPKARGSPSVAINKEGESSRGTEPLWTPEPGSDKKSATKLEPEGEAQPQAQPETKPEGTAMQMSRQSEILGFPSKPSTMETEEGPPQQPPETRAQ

[10] = target: Serine/threonine-protein kinase PLK1 (Homo sapiens) (UniProt P53350); test: Binding affinity to human PLK1 at 50 nM by cell-based competition binding assay relative to control in presence of DTT
Chain of Serine/threonine-protein kinase PLK1 (Homo sapiens) (P53350 whole entry): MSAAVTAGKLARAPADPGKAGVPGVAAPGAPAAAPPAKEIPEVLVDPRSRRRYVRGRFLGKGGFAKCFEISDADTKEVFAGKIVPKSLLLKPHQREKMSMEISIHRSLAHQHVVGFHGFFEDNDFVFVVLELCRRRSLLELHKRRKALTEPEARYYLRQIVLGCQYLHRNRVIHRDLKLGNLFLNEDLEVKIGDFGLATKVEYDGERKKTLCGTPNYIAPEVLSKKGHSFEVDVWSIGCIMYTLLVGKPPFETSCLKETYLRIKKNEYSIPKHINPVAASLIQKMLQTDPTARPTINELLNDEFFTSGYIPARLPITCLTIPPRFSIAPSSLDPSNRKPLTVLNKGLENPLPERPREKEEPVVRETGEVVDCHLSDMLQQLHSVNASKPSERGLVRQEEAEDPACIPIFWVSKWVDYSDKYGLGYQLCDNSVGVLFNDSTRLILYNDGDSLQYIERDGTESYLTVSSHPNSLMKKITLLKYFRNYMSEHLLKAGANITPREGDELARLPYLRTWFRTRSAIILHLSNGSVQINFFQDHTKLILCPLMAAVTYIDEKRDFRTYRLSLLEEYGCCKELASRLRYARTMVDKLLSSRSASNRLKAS

Chain of Cyclin-dependent kinase 3 (Homo sapiens) (Q00526 whole entry, looked up): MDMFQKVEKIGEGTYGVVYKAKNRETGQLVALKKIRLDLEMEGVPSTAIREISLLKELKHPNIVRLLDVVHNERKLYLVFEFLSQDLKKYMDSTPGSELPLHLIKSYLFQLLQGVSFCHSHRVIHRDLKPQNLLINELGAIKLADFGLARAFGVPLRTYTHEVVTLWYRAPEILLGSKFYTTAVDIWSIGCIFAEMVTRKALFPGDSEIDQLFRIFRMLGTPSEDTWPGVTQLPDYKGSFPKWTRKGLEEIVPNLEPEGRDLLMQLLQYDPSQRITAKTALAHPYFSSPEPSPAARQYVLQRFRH
Chain of Phosphatidylinositol 4,5-bisphosphate 3-kinase catalytic subunit gamma isoform (Homo sapiens) (P48736 whole entry, looked up, canonical isoform): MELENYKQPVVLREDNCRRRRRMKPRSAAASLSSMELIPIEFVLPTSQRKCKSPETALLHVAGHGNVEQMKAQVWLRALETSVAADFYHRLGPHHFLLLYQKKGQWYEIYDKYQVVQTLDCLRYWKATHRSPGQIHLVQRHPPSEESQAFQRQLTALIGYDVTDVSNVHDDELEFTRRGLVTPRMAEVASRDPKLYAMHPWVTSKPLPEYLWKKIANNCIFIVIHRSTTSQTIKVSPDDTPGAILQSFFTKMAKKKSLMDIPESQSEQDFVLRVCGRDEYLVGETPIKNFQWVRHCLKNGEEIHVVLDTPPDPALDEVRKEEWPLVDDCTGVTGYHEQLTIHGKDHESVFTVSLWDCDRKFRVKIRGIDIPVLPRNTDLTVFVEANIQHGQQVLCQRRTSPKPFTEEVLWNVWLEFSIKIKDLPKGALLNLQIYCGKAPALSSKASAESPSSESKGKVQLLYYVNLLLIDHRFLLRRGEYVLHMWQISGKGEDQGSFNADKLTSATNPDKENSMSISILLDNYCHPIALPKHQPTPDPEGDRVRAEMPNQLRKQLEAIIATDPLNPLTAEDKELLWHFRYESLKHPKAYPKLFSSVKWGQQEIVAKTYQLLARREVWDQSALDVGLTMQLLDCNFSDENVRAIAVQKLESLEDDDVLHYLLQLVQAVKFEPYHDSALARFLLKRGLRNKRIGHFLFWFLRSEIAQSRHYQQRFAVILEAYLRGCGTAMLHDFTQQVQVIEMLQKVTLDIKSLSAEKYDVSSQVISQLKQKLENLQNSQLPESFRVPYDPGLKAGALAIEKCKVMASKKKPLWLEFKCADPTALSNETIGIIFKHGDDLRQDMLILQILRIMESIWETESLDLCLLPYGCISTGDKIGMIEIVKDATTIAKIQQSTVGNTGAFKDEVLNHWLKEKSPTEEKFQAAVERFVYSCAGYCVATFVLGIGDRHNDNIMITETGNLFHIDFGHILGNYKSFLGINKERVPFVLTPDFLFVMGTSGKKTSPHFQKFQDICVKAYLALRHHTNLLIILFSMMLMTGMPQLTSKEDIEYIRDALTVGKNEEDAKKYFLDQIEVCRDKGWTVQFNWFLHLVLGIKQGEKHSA
Chain of Tyrosine-protein kinase ABL1 (Homo sapiens), P00519 [E255K] (P00519 whole entry E255K): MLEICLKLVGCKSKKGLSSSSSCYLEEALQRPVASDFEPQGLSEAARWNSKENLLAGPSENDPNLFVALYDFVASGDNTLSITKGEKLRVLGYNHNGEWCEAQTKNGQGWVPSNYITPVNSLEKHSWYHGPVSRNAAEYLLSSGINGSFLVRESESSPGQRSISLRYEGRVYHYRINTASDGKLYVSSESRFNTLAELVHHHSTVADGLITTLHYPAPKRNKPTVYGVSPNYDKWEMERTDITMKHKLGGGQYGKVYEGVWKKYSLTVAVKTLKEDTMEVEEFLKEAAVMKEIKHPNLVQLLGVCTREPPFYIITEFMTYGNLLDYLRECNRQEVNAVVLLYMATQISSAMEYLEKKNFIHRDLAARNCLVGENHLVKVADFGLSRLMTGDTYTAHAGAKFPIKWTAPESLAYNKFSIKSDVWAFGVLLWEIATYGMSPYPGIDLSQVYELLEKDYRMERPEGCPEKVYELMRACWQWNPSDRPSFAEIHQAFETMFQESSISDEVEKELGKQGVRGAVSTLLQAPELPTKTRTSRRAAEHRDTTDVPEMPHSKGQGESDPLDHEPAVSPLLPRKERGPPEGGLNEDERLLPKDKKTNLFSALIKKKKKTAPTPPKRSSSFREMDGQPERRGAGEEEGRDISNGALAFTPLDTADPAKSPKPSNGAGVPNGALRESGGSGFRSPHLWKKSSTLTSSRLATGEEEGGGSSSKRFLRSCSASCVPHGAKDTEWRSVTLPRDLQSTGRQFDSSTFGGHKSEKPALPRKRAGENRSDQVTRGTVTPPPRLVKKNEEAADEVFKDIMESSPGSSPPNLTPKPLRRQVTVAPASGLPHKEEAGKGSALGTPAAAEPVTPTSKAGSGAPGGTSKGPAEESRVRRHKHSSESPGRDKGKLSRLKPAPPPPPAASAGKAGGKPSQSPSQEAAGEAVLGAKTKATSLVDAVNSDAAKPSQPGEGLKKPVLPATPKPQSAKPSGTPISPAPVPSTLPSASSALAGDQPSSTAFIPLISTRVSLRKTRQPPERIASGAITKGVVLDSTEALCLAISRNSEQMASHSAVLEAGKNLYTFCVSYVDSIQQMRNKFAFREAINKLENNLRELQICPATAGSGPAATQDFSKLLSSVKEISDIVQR
Chain of Mitogen-activated protein kinase 14 (Homo sapiens) (Q16539 whole entry): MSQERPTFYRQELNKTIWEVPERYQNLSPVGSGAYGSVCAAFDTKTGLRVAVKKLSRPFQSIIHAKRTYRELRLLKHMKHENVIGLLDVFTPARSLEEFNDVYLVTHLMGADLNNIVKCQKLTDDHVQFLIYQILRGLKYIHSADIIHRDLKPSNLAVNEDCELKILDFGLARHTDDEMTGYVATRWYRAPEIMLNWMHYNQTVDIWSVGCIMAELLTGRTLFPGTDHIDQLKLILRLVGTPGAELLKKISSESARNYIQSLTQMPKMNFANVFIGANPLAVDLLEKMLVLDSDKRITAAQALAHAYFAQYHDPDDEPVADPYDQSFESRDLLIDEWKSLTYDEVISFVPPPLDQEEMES
Chain of Proto-oncogene tyrosine-protein kinase Src (Homo sapiens) (P12931 2-536 limits assumed): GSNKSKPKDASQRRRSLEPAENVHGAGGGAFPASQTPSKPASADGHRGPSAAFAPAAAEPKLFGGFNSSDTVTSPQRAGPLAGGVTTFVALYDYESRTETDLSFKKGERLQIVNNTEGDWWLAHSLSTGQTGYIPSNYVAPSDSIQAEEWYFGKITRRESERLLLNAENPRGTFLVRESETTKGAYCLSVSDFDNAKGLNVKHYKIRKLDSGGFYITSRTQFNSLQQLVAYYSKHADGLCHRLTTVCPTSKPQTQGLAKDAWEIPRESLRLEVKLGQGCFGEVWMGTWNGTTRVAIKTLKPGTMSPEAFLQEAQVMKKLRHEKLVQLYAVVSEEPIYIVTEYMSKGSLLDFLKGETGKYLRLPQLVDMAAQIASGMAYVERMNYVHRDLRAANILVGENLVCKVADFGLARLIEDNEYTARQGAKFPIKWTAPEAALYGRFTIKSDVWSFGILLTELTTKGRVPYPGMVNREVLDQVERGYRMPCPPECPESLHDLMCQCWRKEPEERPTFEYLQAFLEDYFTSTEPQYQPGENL

Question: With CO[C@@H]1[C@H](N(C)C(=O)CCC(=O)NCCC(=O)NCCC(=O)NCCC(N)=O)C[C@H]2O[C@]1(C)n1c3ccccc3c3c4c(c5c6ccccc6n2c5c31)C(=O)NC4 as the molecule, how does the Selectivity ratio [1] read?
Answer: 3

Question: What about the Activity [2] of the same molecule?
Answer: 10%

Question: And the Activity [3]?
Answer: 93%

Question: For CO[C@@H]1[C@H](N(C)C(=O)CCC(=O)NCCC(=O)NCCC(=O)NCCC(=O)NCCC(=O)NCCC(=O)NCCC(=O)NCCC(=O)N[C@H]2CSSC[C@@H](C(=O)NCC(N)=O)NC(=O)CNC(=O)[C@H](Cc3ccccc3)NC(=O)[C@H](C(C)C)NC(=O)[C@H](CCCNC(=N)N)NC(=O)[C@H](Cc3ccccc3)NC(=O)[C@H](C(C)C)NC2=O)C[C@H]2O[C@]1(C)n1c3ccccc3c3c4c(c5c6ccccc6n2c5c31)C(=O)NC4 ({Staurosporine-Suc-βAla-βAla-βAla-βAla-βAla-βAla-βAla}-CVFRVFGCG-NH2; disulfide 1-8), which Activity [4] is on record?
Answer: 100%

Question: What about the Activity [5] of the same molecule?
Answer: 100%

Question: What about the Activity [6] of the same molecule?
Answer: 100%

Question: CO[C@@H]1[C@H](N(C)C(=O)CCC(=O)NCCC(=O)NCCC(=O)NCCC(=O)NCCC(=O)NCCC(=O)NCCC(=O)NCCC(=O)N[C@H]2CNC(=O)C[C@@H](C(N)=O)NC(=O)CNC(=O)[C@H](Cc3ccccc3)NC(=O)[C@H](C(C)C)NC(=O)[C@H](CCCNC(=N)N)NC(=O)[C@H](Cc3ccccc3)NC(=O)[C@H](C(C)C)NC2=O)C[C@H]2O[C@]1(C)n1c3ccccc3c3c4c(c5c6ccccc6n2c5c31)C(=O)NC4 ({Staurosporine-Suc-βAla-βAla-βAla-βAla-βAla-βAla-βAla}-[Dap]VFRVFGD-NH2; lactam 1-8) was tested. Which Activity [7] did it give?
Answer: 100%

Question: And the Activity [8]?
Answer: 100%

Question: And the Activity [9]?
Answer: 100%

Question: What about the Activity [10] of the same molecule?
Answer: 100%
